L major viab: Leishmania major promastigote growth inhibition; Leishmania major promastigotes, resazurin fluorescence viability; inhibition, % at 10 µM; 200,000 tested, 9% active; AID 1063; in the data active = inhibition above about 50%;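 note: promastigotes grown with compound for 44 hours at 28 °C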
WT yeast gro inh: growth inhibition of WT yeast, mitochondrial fusion screen; mitochondrial fusion phenotypic screen, WT strain; inhibition, % at 10 µM; 190,000 tested, 2.1% active; in the data active = inhibition above about 58%; tested in S. cerevisiae
RAM network inh: inhibitors of the yeast RAM network; S. cerevisiae dse1pr::URA3 reporter, 5-FOA growth OD615, 2 d; analog-sensitive cbk1-as2 kinase mutant strain; inhibition, % at 50 µM; 190,000 tested, 1.8% active; AID 868;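 active = inhibition above a set limit, 3 SD over mean compound inhibition, cut at about 8.4% in these data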;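 note: 0% = DMSO-only wells with no growth and 100% = 10 µM 1-NA-PP1 full growth; inhibition rescues growth on 5-FOA so higher OD means more RAM inhibition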
ABCG2 block: blocks JC-1 efflux by human ABCG2 transporter; Q9UNQ0; IgMXP3 cells, flow cytometry; inhibition, % at 6.6 µM; 190,000 tested, 0.1% active;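 active = inhibition above 80%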;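 note: 0% = DMSO and 100% = nicardipine control wells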
Target sequence (Q9UNQ0 whole entry, looked up): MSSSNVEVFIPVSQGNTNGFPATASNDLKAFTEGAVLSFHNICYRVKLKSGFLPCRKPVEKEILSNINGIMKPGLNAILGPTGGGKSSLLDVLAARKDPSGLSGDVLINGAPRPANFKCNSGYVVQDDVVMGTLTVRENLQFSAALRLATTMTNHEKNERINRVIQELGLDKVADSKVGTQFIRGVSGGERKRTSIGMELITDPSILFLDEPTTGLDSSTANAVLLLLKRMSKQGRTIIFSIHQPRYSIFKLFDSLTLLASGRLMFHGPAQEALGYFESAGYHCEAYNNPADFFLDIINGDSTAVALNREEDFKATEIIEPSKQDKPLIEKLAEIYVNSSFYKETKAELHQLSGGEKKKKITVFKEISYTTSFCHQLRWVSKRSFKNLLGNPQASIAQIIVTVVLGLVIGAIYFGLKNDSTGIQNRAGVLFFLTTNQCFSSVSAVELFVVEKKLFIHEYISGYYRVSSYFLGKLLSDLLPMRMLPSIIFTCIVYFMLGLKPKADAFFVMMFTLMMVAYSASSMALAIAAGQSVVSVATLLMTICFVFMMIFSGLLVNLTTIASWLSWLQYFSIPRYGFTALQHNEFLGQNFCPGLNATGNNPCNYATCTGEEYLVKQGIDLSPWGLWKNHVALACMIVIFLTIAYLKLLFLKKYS
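Assay system – ABCG2 IgMXP3 and barcoded ABCB1 CCRF-Adr cell mix · Input – 3 million cells/mL in well · Reagent – JC-1 fluorescent substrate · Compound – single test compound dose, 6.6 µM final · Timing – 10 min exposure at 25 °C with rotation, no wash · Detection – flow cytometry of retained JC-1 fluorescence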
ABCB1 block: inhibitors of human ABCB1 transporter, ABCG2 counter-screen | P08183 | CCRF-Adr cells, JC-1 efflux, flow cytometry | inhibition, % at 6.6 µM | 190,000 tested, 0.067% active | AID 1326; in the data active = inhibition above about 40%;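 note: 0% = vehicle and 100% = reference inhibitor; higher value means more JC-1 retained so stronger ABCB1 efflux block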
The depositor's hits bear a star. Hits are enriched below; roughly 12% of the tested compounds scored in any of these assays.

Results for COc1ccc(Nc2oc(COc3ccc(Cl)cc3)nc2C#N)cc1 ?
L major viab: 25; WT yeast gro inh: -15; RAM network inh: 3; ABCG2 block: 3; ABCB1 block: 0

Results for Cc1ccccc1CN(C)CCc1ccccn1 ?
L major viab: -3; WT yeast gro inh: -9; RAM network inh: 1; ABCG2 block: 1; ABCB1 block: 1

How did CCN1/C(=C/C(C)=C/c2sc3ccccc3[n+]2CC)Sc2ccccc21 do in these assays?
L major viab: 100*; WT yeast gro inh: 89; RAM network inh: 0; ABCG2 block: -11; ABCB1 block: 1

How did COc1ccc(C2c3c(ncn(Cc4ccco4)c3=N)Oc3ccc4ccccc4c32)cc1 (stereo not given) do in these assays?
L major viab: 99*; WT yeast gro inh: 64*; RAM network inh: 1; ABCG2 block: -1; ABCB1 block: 0

How did COc1ccccc1OP(=O)(O)Oc1ccccc1OC do in these assays?
L major viab: -5; WT yeast gro inh: -17; RAM network inh: 2; ABCG2 block: 2; ABCB1 block: 1

How did Cc1cc(OCCN2CCCC2)ccc1[N+](=O)[O-] do in these assays?
L major viab: 3; WT yeast gro inh: -5; RAM network inh: 1; ABCG2 block: 1

Results for CN(c1cccc(NC(=O)CN(c2cccc(Cl)c2)S(=O)(=O)c2ccc(Cl)cc2)c1)S(C)(=O)=O ?
L major viab: 72*; WT yeast gro inh: -5; RAM network inh: 6; ABCG2 block: -1; ABCB1 block: 0

How did COCC(=O)NNS(=O)(=O)c1ccccc1[N+](=O)[O-] do in these assays?
L major viab: 54*; WT yeast gro inh: 17; RAM network inh: 0; ABCG2 block: 4; ABCB1 block: 2

How did CC1=C(C)CC(C(=O)Nc2ccc3c(c2)OCO3)C(C(=O)O)C1 (stereo not given) do in these assays?
L major viab: -5; WT yeast gro inh: -2; RAM network inh: -1; ABCG2 block: 3; ABCB1 block: 0

How did CCOc1ccc(C(=O)N2CCN(c3cnn(-c4ccccc4)c(=O)c3Cl)CC2)cc1 do in these assays?
L major viab: 4; WT yeast gro inh: -6; RAM network inh: 3; ABCG2 block: 3; ABCB1 block: 1

What do the screens show for `O=C1c2ccccc2C(=O)N1CCCCN(C(=O)c1cc2ccccc2oc1=O)c1ccc(F)cc1F`?
L major viab: 7; WT yeast gro inh: 27; RAM network inh: 7; ABCG2 block: 8; ABCB1 block: 31

How did Cc1cc(C(=O)CN2CCCCC2)c(C)n1-c1ccc(F)cc1 do in these assays?
L major viab: 12; WT yeast gro inh: -7; RAM network inh: 2; ABCG2 block: 3; ABCB1 block: 0

What do the screens show for `C(=N\Nc1nc(-c2ccccc2)cs1)/c1cccnc1`?
L major viab: 91*; WT yeast gro inh: 33; RAM network inh: 0; ABCG2 block: 17; ABCB1 block: 0

How did Cc1cccc(NC(=S)NC2CCCCC2)n1 do in these assays?
L major viab: 23; WT yeast gro inh: 68*; RAM network inh: 1; ABCG2 block: 8; ABCB1 block: 0

Results for COc1cccc(OCC(O)CN2CCC(C)CC2)c1 (stereo not given) ?
L major viab: 71*; WT yeast gro inh: 16; RAM network inh: 2; ABCG2 block: 1; ABCB1 block: 0

What do the screens show for `CCSc1nnc(NC(=O)C2CC2c2ccccc2)s1` (stereo not given)?
L major viab: 82*; WT yeast gro inh: -2; RAM network inh: 5; ABCG2 block: 9; ABCB1 block: 1

What do the screens show for `O=C(Nc1ccccc1)OC1CCS(=O)(=O)C1` (stereo not given)?
L major viab: -5; WT yeast gro inh: 2; RAM network inh: 3; ABCG2 block: -2; ABCB1 block: 0

What do the screens show for `COc1ccc(/C=C/C(=O)Nc2cccc(C(C)=O)c2)cc1`?
L major viab: 85*; WT yeast gro inh: -28; RAM network inh: 1; ABCG2 block: 0

How did CC(=O)Nc1ccc(NC(=S)NC(=O)c2ccc([N+](=O)[O-])cc2)cc1 do in these assays?
L major viab: 63*; WT yeast gro inh: -3; RAM network inh: 2; ABCG2 block: 10; ABCB1 block: 5

How did COc1ccc2[nH]c(=O)c(CN(Cc3ccco3)Cc3nnnn3Cc3ccccc3)cc2c1 do in these assays?
L major viab: 1; WT yeast gro inh: 21; RAM network inh: 9.7*; ABCG2 block: 7; ABCB1 block: 1

Results for Cc1cc(Nc2n[nH]c(N)c2C#N)ccc1F ?
L major viab: 3; WT yeast gro inh: -16; RAM network inh: 2; ABCG2 block: 7; ABCB1 block: 1

What do the screens show for `S=C(NCCc1ccccc1)Nc1ccc(Nc2ccccc2)cc1`?
L major viab: 12; WT yeast gro inh: 82*; RAM network inh: 2; ABCG2 block: 7; ABCB1 block: 0

How did COCCNCC1C(Oc2ccc(Cl)cc2)C(=O)N1c1ccccc1C (stereo not given) do in these assays?
L major viab: -3; WT yeast gro inh: 5; RAM network inh: 2; ABCG2 block: 2; ABCB1 block: 1

Results for CCC1CCCN1Cn1cnc2c([nH]c3ccc(OC)cc32)c1=O (stereo not given) ?
L major viab: 66*; WT yeast gro inh: -6; RAM network inh: 1; ABCG2 block: 5; ABCB1 block: 1

What do the screens show for `CCNC(=S)NNC(=O)c1ccccc1Cl`?
L major viab: 51*; WT yeast gro inh: 19; RAM network inh: 1; ABCG2 block: 24; ABCB1 block: 0

What do the screens show for `O=C(COc1cccc2cccnc12)N/N=C1\SCC(=O)N1CCc1ccccc1`?
L major viab: 1; WT yeast gro inh: -11; RAM network inh: 1; ABCG2 block: 6; ABCB1 block: 1

Results for CS(=O)(=O)c1ccc2nc(NC(=O)c3cccc(NS(=O)(=O)c4ccc(F)c(F)c4)c3)sc2c1 ?
L major viab: -6; WT yeast gro inh: -8; RAM network inh: 6; ABCG2 block: -7; ABCB1 block: -1

How did CCOC(=O)c1c(NC(=O)OC)sc(C(=O)N(C)C)c1C do in these assays?
L major viab: 2; WT yeast gro inh: 71*; RAM network inh: -1; ABCG2 block: 1; ABCB1 block: 0

How did CCOc1ccc(C(C)=O)cc1CN1C(=O)NC2(CCCCCCC2)C1=O do in these assays?
L major viab: -5; WT yeast gro inh: -7; RAM network inh: -1; ABCG2 block: 4; ABCB1 block: 2

How did CCOc1cc(/C=C2\SC(=N)N(c3nccs3)C2=O)ccc1OCCN1CCOCC1 do in these assays?
L major viab: 97*; WT yeast gro inh: 5; RAM network inh: -1; ABCG2 block: 2; ABCB1 block: 1

What do the screens show for `O=S(=O)(c1ccc(F)cc1)c1nc(-c2ccco2)oc1Nc1ccccc1`?
L major viab: 3; WT yeast gro inh: 35; RAM network inh: 2; ABCG2 block: 4; ABCB1 block: 1

What do the screens show for `CCOC(=O)c1cc(-c2ccccc2)sc1NC(=O)C(C)N1C(=O)c2ccccc2C1=O` (stereo not given)?
L major viab: -2; WT yeast gro inh: 15; RAM network inh: 3; ABCG2 block: 13; ABCB1 block: 2

Results for Cc1c(N=Cc2nc3ccccc3n2C)c(=O)n(-c2ccccc2)n1C ?
L major viab: 4; WT yeast gro inh: -1; RAM network inh: 0; ABCG2 block: 90*; ABCB1 block: 2

Screening results deposited in PubChem BioAssay by several laboratories.
